Reference: ChEMBL document CHEMBL4177757, “Tight-Binding Inhibition of Human Monoamine Oxidase B by Chromone Analogs: A Kinetic, Crystallographic, and Biological Analysis” (J Med Chem, 2018)

Columns and labels:
[1] = target: T1, Amine oxidase [flavin-containing] A (Homo sapiens, UniProt P21397); assay: Inhibition of recombinant human MAO-A expressed in Pichia pastoris up to 100 uM using kynuramine as substrate by fluorimetric horseradish peroxidase-Amplex Red-coupled assay
T1 sequence (P21397 whole entry): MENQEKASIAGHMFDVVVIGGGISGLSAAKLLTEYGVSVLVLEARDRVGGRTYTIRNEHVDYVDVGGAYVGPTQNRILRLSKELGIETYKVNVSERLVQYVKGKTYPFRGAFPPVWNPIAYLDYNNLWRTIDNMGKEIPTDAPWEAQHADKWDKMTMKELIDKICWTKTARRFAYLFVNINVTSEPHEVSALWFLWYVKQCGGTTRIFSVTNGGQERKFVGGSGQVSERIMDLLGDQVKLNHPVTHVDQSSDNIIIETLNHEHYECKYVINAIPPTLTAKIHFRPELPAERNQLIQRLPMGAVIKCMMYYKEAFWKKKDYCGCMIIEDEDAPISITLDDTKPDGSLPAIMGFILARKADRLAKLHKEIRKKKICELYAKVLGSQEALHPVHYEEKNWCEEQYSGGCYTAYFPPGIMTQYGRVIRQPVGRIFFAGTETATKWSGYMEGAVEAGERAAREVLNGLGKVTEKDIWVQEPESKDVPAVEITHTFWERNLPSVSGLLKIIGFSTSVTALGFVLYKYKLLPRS

[2] = target: T2, Amine oxidase [flavin-containing] B (Homo sapiens, UniProt P27338); assay: Non-competitive inhibition of recombinant human MAO-B expressed in Pichia pastoris using benzylamine as substrate by fluorimetric horseradish peroxidase-Amplex Red-coupled assay
T2 sequence (P27338 whole entry): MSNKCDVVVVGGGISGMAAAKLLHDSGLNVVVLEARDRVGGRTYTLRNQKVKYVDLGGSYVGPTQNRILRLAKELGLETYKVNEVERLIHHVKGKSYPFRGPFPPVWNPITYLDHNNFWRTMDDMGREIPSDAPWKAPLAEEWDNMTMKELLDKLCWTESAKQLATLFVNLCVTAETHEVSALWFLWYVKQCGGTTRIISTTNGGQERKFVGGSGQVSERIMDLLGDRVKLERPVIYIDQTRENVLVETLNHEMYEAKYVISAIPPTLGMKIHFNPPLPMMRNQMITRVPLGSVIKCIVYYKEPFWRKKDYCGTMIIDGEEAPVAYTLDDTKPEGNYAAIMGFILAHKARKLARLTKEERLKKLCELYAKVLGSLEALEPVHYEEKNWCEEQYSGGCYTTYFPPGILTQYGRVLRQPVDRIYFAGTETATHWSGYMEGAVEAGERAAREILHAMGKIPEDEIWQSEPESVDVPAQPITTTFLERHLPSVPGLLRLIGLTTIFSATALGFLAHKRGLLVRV
Procedure, shortened: (§1)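 Purified Pichia-expressed human MAO-B, benzylamine substrate, H2O2 detected by HRP-Amplex Red coupling. Initial rates were measured at varying substrate and inhibitor levels. Inhibition mode came from global fits to competitive, mixed, non-competitive and uncompetitive Michaelis-Menten forms, chosen by r², plus double-reciprocal plots ([…] vs 1/[S]).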

[3] = target: T2, Amine oxidase [flavin-containing] B; assay: Mixed-type inhibition of recombinant human MAO-B expressed in Pichia pastoris using benzylamine as substrate by fluorimetric horseradish peroxidase-Amplex Red-coupled assay; procedure, shortened: as §1
[4] = target: T2, Amine oxidase [flavin-containing] B; assay: Tight-binding competitive inhibition of recombinant human MAO-B expressed in Pichia pastoris using benzylamine as substrate by fluorimetric horseradish peroxidase-Amplex Red-coupled assay

Row | SMILES | inhibition (INH) [1] | inhibition (INH) [2] | inhibition (INH) [3] | Ki [4]
1 | O=C(Nc1cccc(F)c1)c1coc2ccccc2c1=O | Not Active | Active | Active | 31 nM
2 | O=c1c(CNc2cccc(Cl)c2)coc2ccccc12 | Not Active | – | – | 2930 nM
